{"source": "paper PMC6457131", "about": "(AIDS (London, England), 2019)", "key": {"EcoHIV-infected mice [1]": {"system": "EcoHIV-infected mice", "details": "cited from earlier work"}, "EcoHIV-infected mice [2]": {"system": "EcoHIV-infected mice", "experiment": "Radial arm water maze", "type": "in vivo, C57BL/6J mice"}, "[3]": {"experiment": "Intranasal insulin pharmacokinetics in plasma, CSF and cortex", "type": "in vivo, C57BL/6 mice"}, "[4]": {"system": "MAP2 and NeuN in CA1 and CA3 regions of the hippocampus", "experiment": "Hippocampal neuronal integrity by MAP2/NeuN immunofluorescence staining", "type": "in vivo, mice", "outline": "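Brains came from 3 mice per variable after behavioural testing. After perfusion, frozen sections were immunostained for MAP2 (dendrites) and NeuN (neuronal nuclei) and imaged by confocal microscopy. Fluorescence was quantified in hippocampal CA1 and CA3.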"}, "[5]": {"system": "neuronal function and metabolism-related genes in the brain", "type": "in vivo, mice", "details": "intranasal insulin daily for 9 days"}, "EcoHIV": {"system": "EcoHIV", "experiment": "EcoHIV burdens in spleen cells and brain by quantitative PCR", "type": "in vivo, mice"}, "EcoHIV-infected mice [6]": {"system": "EcoHIV-infected mice", "experiment": "Contextual fear conditioning", "type": "in vivo", "details": "129x1/SvJ mice, 1 month after infection, during intranasal insulin treatment"}, "[7]": {"details": "intranasal 2.4 IU; cited from earlier work"}, "[8]": {"details": "intranasal 2.4 IU/mouse, uninfected mice, n = 3-8/group, observed value, ELISA"}, "[9]": {"details": "intranasal 2.4 IU/mouse, converted with 1 μIU/ml = 0.14 pmol/l"}, "[10]": {"details": "intranasal insulin daily for 9 days, QPCR"}}, "note": "Entries after “also recorded” stand apart in the source; their conditions may differ.", "data": [{"compound": "[N-]=[N+]=CC(=O)CC[C@H](N)C(=O)O", "note": "[6-diazo-5-oxo-L-norleucine]", "values": [{"measurement": "EcoHIV virus replication", "setting": "EcoHIV-infected mice [1]", "value": "but not virus replication"}, {"measurement": "murine NCI caused by EcoHIV", "setting": "EcoHIV-infected mice [1]", "value": "can be prevented"}]}, {"compound": "Human insulin", "values": [{"measurement": "RAWM visible platform latency (mobility, vision, motivation)", "setting": "EcoHIV-infected mice [2]; all mouse groups, intranasal insulin daily for 9 days", "value": "performed equally well"}, {"measurement": "day of RAWM testing at which maximum effect on working memory was reached", "setting": "EcoHIV-infected mice [2]; infected mice, daily retention trial", "value": "≤ 5", "unit": "days"}, {"measurement": "NCI in RAWM, 3 months after infection", "setting": "EcoHIV-infected mice [2]; intranasal 2.4 IU/mouse daily for 9 days, started 3 months after EcoHIV infection", "value": "completely reversed; also recorded: fully reversible"}, {"measurement": "RAWM performance of infected animals after treatment cessation", "setting": "EcoHIV-infected mice [2]; last 3-day average, compared with infected, continually treated animals", "value": "dramatically worsened"}, {"measurement": "cortex insulin level above baseline", "setting": "[3]; for 3 h following intranasal 2.4 IU/mouse", "value": "more than 10 fold"}, {"measurement": "duration of therapeutic intracerebral insulin concentrations", "setting": "[3]; intranasal 2.4 IU/mouse", "value": "2 to 3", "unit": "h"}, {"measurement": "time by which insulin cleared to baseline, cortex", "setting": "[3]; intranasal 2.4 IU/mouse", "value": "≤ 6", "unit": "h"}, {"measurement": "time by which insulin cleared to baseline, plasma", "setting": "[3]; intranasal 2.4 IU/mouse", "value": "≤ 6", "unit": "h"}, {"measurement": "time by which insulin cleared, CSF", "setting": "[3]; intranasal 2.4 IU/mouse", "value": "≤ 3", "unit": "h"}, {"measurement": "Cmax, CSF", "setting": "[3]; [8]", "value": 17, "unit": "μIU/ml"}, {"measurement": "Cmax, plasma", "setting": "[3]; [8]", "value": 11.7, "unit": "μIU/ml"}, {"measurement": "Tmax, CSF", "setting": "[3]; [8]", "value": 1, "unit": "h"}, {"measurement": "Cmax, CSF", "setting": "[3]; [9]", "value": 2.38, "unit": "pmol/L"}, {"measurement": "Cmax, cortex", "setting": "[3]; [9]", "value": 7.42, "unit": "pM"}, {"measurement": "Cmax, plasma", "setting": "[3]; [9]", "value": 1.64, "unit": "pmol/L"}, {"measurement": "half-life of insulin in cerebrospinal fluid", "setting": "[3]; intranasal administration to mice", "value": "about 2 h"}, {"measurement": "NeuN staining of neuronal cell bodies in hippocampus", "setting": "[4]; all conditions tested", "value": "remained unaltered"}, {"measurement": "MAP2 dendrite staining in CA1 and CA3 regions of hippocampus of infected mice", "setting": "[4]; intranasal insulin daily for 9 days, three mice per variable", "value": "levels similar to uninfected mice"}, {"measurement": "downmodulation of fourteen genes in brains of EcoHIV-infected mice", "setting": "[5]", "value": "fully reversed"}, {"measurement": "peripheral virus burdens after discontinuation of insulin treatment", "setting": "EcoHIV; EcoHIV + insulin/disc group compared with untreated mice", "value": "significantly increased"}, {"measurement": "HIV DNA brain levels, 3 months after infection", "setting": "EcoHIV; [10]", "value": "not significantly affected"}, {"measurement": "HIV brain burdens, 1 month after infection", "setting": "EcoHIV; [10]", "value": "significantly reduced"}, {"measurement": "HIV levels in spleen, 1 month after infection", "setting": "EcoHIV; [10]", "value": "no effect"}, {"measurement": "contextual freezing response time of infected mice", "setting": "EcoHIV-infected mice [6]", "value": "returned the freezing response time of infected mice to that of uninfected animals"}, {"measurement": "energy metabolism in mouse brain", "setting": "[7]", "value": "increases energy metabolism in mouse brain"}, {"measurement": "plasma glucose levels", "setting": "[7]", "value": "but not plasma glucose levels"}]}]}
